Test results reported in ChEMBL document CHEMBL3286104, “Synthesis and structure-activity relationship studies in serotonin 5-HT4 receptor ligands based on a benzo[de][2,6]naphthridine scaffold” (Eur J Med Chem, 2014).

What was measured:
[1] = biological target: T1, 5-hydroxytryptamine receptor 4 (Homo sapiens, UniProt Q13639); test: Partial agonist activity at Rluc-tagged human 5HT4R expressed in human SH-SY5Y cells assessed as effect on serotonin-induced receptor/Gbeta1 coupling by BRET assay; type: cell-based
T1 sequence (Q13639 whole entry): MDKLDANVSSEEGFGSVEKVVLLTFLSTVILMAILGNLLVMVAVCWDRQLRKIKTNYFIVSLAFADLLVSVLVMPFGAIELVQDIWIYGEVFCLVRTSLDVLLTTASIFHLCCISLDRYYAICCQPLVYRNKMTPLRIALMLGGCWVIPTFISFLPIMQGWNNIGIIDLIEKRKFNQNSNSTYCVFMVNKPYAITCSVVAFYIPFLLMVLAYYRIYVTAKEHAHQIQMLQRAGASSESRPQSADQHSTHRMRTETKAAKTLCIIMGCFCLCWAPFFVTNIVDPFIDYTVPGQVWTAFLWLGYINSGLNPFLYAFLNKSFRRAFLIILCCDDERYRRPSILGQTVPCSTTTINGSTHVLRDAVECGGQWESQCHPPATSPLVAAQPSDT
Outline: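 BRET on membranes (5 µg protein in PBS) from […] cells co-expressing Rluc-human 5-HT4R and RGFP-Gβ1, with ligand at 10 µM. The baseline recorded without ligand was subtracted, and the BRET ratio was expressed relative to that obtained with 10 µM serotonin. Means ± SEM of 3 determinations.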

[2] = biological target: 5-hydroxytryptamine receptor 4 (Cavia porcellus, UniProt O70528); test: Displacement of [3H]GR113808 from Dunkin-Hartley guinea pig brain striatum 5HT4R after 30 mins
5-hydroxytryptamine receptor 4 (Cavia porcellus, UniProt O70528), sequence (O70528 whole entry): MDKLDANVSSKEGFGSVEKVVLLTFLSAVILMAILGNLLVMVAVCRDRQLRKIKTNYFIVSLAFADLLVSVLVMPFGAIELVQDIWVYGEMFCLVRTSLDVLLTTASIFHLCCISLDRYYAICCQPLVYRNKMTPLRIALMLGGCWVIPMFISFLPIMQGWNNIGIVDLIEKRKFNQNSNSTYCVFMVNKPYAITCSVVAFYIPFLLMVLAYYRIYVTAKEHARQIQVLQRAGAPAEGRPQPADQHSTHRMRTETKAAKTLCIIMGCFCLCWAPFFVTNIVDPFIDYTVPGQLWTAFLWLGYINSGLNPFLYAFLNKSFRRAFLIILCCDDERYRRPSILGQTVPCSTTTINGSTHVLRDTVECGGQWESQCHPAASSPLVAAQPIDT
Outline: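 Striatal crude membranes from decapitated guinea pigs, diluted in 50 mM Hepes pH 7.4, were incubated with [3H]17 (0.2 nM final) at 37 °C for 30 min. Separation by rapid filtration on PEI-treated GF/B filters, then scintillation counting. Nonspecific binding was defined with 30 µM 5-HT. Ki was derived as IC50/(1+L/Kd). Mean ± SEM of 3 independent determinations run in duplicate.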

[3] = biological target: T1, 5-hydroxytryptamine receptor 4; test: Antagonist activity at Rluc-tagged human 5HT4R expressed in human SH-SY5Y cells assessed as inhibition of serotonin-induced receptor/Gbeta1 coupling by BRET assay; type: cell-based
Outline: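 Cell-free BRET on enriched membranes (5 µg protein in PBS) from […] neuroblastoma cells retrovirally co-expressing Rluc-tagged human 5-HT4R and RGFP-fused Gβ1. Coupling was induced with 100 nM serotonin and inhibited by ligand at 8 log-spaced concentrations. IC50 for 50% inhibition of coupling was computed from the concentration-inhibition curves.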

SMILES | IC50 [1] | Ki [2] | IC50 [3]
COc1cc(N)c(Cl)cc1C(=O)OCCCN1CCCCC1 | 49 nM | 19 nM | –
O=C1c2cc(Cl)nc3cccc(c23)CN1CCCN1CCCCC1 | 195 nM | 563 nM | –
COc1cc2c3c(cccc3n1)C(=O)N(CCCN1CCCCC1)C2=O | – | 44 nM | 110 nM
O=C1c2cccc3nc(N4CCCCC4)cc(c23)C(=O)N1CCCN1CCCCC1 | – | 344 nM | –
O=C1c2cccc3nc(Cl)cc(c23)C(=O)N1CCCN1CCCCC1 | – | 105 nM | 453 nM
COc1cc(C(=O)OCCCN2CCCCC2)c2ccccc2n1 | – | 52 nM | 203 nM
COc1cc2c3c(cccc3n1)CN(CCCN1CCCCC1)C2=O | – | 283 nM | 916 nM
O=C1c2cccc3nc(N4CCCC4)cc(c23)C(=O)N1CCCN1CCCCC1 | – | > 1000 nM | –
COc1cc(C(=O)NCCCN2CCCCC2)c2ccccc2n1 | – | > 1000 nM | –
O=C1c2cc(N3CCCC3)nc3cccc(c23)CN1CCCN1CCCCC1 | – | > 1000 nM | –
